# An excerpt weighted towards active compounds, which were near 3% of everything screened.
# Myeloid diff 2 = myeloid differentiation induction; calls only at 10 µM; 360,000 tested, 1% active; AID 624256; ER-HoxA9 myeloid progenitors, lysozyme-GFP differentiation, flow cytometry;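 active = normalized GFP-positive differentiation at or above the plate's own cutoff, the solvent-only control mean plus 3 SD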;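 note: cells exposed to compound for four days before flow analysis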
# SENP1 FRET inh = inhibitors of human SENP1 SUMO protease catalytic domain. recombinant SENP1 catalytic domain, CyPet-SUMO1-YPet FRET cleavage. AID 624204. Q9P0U3. inhibition, % at 10 µM. 360,000 tested, 0.21% active;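 active = inhibition at least 30% at 10 µM, raw YFP signal under a set limit, fluorescence ratio 0.5 to 1.5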;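 note: 0% = enzyme with DMSO and 100% = no enzyme wells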
#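 Assay system: hSENP1 catalytic domain, recombinant. Amount: SENP1 enzyme, 20 pM final. Schedule: 50 min reaction, RT, dark. Technique: FRET, CFP and YFP emission. Control set: no-enzyme wells low, DMSO-plus-enzyme wells high control.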
# Pemphigus Ab inh = inhibitors of pemphigus antibody binding to human desmoglein-3; DSG3-coupled beads, scFv-anti-DSG3-GFP binding, flow cytometry; stronger effect = lower value; binding (percent of control), % at 10 µM; 310,000 tested, 0.48% active;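 active = binding more than 3 SD below its plate's average and above zero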;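 note: hits lower antibody fragment binding to DSG3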
# H9c2 protect = myocardial damage modulation in H9c2 cells. protection from H2O2 cell death, % at 20 µM. 360,000 tested, 0.63% active. AID 588492. H9c2 cardiomyocytes, H2O2 injury protection, ATPLite, 2 h;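 active = compounds giving at least 50% protection of heart cells from peroxide-induced death in the single-dose screen, raw or plate-pattern-corrected value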;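 note: 0% = DMSO wells with peroxide and 100% = DMSO wells without peroxide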
# Exocytosis inh = lytic granule exocytosis inhibition. TALL-104 LAMP-1 surface exposure, flow cytometry; cells stimulated with thapsigargin and PMA. inhibition, % at 10 µM. 360,000 tested, 0.66% active. AID 651702;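 active = inhibition above about 55%, limit read from the data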
# HNF4A DNA FP = change in binding of human HNF4 alpha to DNA; 360,000 tested, 0.3% active; AID 1224865; HNF4a-FITC DNA binding, fluorescence polarization, 1 h; activity change, % at 10 µM; in the data active = activity change above about 30%, passing the limit was not always enough
# Target sequence (P41235 whole entry, looked up): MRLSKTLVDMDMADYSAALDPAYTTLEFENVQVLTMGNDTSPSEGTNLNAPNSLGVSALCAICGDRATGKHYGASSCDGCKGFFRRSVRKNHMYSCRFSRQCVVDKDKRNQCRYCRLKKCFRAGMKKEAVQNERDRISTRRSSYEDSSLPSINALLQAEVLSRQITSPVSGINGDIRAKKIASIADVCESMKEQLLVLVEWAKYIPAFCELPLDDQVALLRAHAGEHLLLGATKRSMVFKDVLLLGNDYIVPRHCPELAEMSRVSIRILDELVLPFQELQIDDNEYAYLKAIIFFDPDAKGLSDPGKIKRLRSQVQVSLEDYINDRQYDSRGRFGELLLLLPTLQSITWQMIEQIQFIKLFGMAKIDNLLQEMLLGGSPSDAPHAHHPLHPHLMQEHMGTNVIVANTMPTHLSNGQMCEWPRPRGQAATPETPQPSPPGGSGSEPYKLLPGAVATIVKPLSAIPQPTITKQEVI
# * marks the source's active call; other numbers are inactive results; i = inactive; ? = inconclusive; nt = no result given; + = active, no number.
SMILES,Myeloid diff 2,SENP1 FRET inh,Pemphigus Ab inh,H9c2 protect,Exocytosis inh,HNF4A DNA FP
O=c1c(O)c(-c2ccc(O)c(O)c2)oc2cc(O)cc(O)c12,i,64.4,75.9,94.8*,2.2,-6.7
Cc1ccc(N2C(N)=NC(N)=NC2(C)C)c(C)c1,?,2.2,nt,2.3,0.9,-3.9
COc1ccccc1OC(=O)CCc1nc2ccccc2s1,+,8.0,102.3,-4.3,-3.4,-14.8
Cc1ccc(-c2nc(Nc3ccccc3)n[nH]2)cc1,nt,0.6,36.6*,-5.0,0.2,0.7
Cn1c2ccccc2c2cnn(CC(=O)Nc3ccccc3Br)c(=O)c21,i,0.5,101.4,1.3,1.2,1.2
CC(C)CCOc1ccc(CO[C@@H]2[C@H]3OC(C)(C)O[C@H]3O[C@@H]2C(O)CO)cc1 (some centres undefined),i,0.8,97.5,0.2,-6.8,4.7
Cc1[nH]c2ccccc2c1/C=C/C(=O)c1ccccc1,+,-26.8,142.8,-0.7,2.6,23.6
CC(C)(C)c1ccc(C(=O)N2CCC2(C)C(=O)NCc2cccs2)cc1 (centres undefined),i,3.7,nt,-7.5,-11.3,1.4
COc1ccc(C(=O)CCN2CCCCCC2)cc1,i,-1.6,103.0,-9.6,0.4,2.7
O=C(Cn1[nH]c(=O)c2ccccc2c1=O)N1CC=C(c2ccccc2)CC1,i,-3.0,105.9,47.9*,-0.4,4.1
COc1ccc(-c2cc(-c3nnc(COC(=O)CC4CCCC4)o3)c3ccccc3n2)cc1OC,i,-30.6,87.0,18.2,-2.3,1.5
CN(C)S(=O)(=O)c1ccc(Cl)c(C(=O)NCc2ccco2)c1,i,1.3,100.1,-0.3,4.7,0.4
CCCCCNC(=O)N[C@H](C(=O)O)C(C)C,i,1.2,89.8,4.3,-6.1,-1.2
COc1ccc(-c2ccc(/C=N/NC(=O)c3cccnc3)o2)c([N+](=O)[O-])c1,+,-26.1,i,11.1,-1.0,-7.3
CN1/C(=C/C=C(/C#N)C(N)=O)C(C)(C)c2ccccc21,?,-20.1,114.4,-4.3,1.7,36.4*
Nc1ncnc2c1c(-c1ccc(Oc3ccccc3)cc1)cn2C1CCCC1,?,-1.2,102.3,-43.0,-2.5,-1.4
Nc1ncc(-c2ccccc2)n1CC1CCCO1 (centres undefined),i,0.1,nt,61.6*,-1.3,-3.0
CC(NC(=O)CCNS(=O)(=O)c1cccc2nonc12)c1ccccc1 (centres undefined),i,-0.2,nt,-0.3,5.3,-0.3
COc1ccc(N=Cc2cc(Cl)ccc2O)cc1Cl,i,-11.8,97.9,71.9*,1.8,1.1
CC(=O)c1ccc(NC(=O)CSc2ccc(-c3ccc4c(c3)OCO4)nn2)cc1,i,0.7,98.5,-7.4,2.1,20.9
CN(C)c1ccc(/C=C/C(=O)c2cc(Cl)ccc2O)cc1,i,-0.8,99.4,-14.6,-12.1,74.9*
COc1ccc(N2C(=O)C(=O)/C(=C(/O)c3ccc(C)cc3)C2c2cccnc2)cc1 (centres undefined),+,23.7,95.8,0.8,-2.7,13.8
NC(Cc1ccccc1)c1csc(NC(=O)Nc2ccccc2Oc2ccccc2)n1 (centres undefined),+,1.1,nt,-23.0,27.8,-4.1
O=C(Nc1nnc(-c2ccc3c(c2)CCCC3)o1)c1ccccc1Cl,i,-0.3,98.6,46.7,3.9,-1.4
Cn1c(=N)n(CC(=O)c2ccc(Br)s2)c2ccccc21,i,-5.8,96.8,-33.0,0.4,-3.2
O=C(NCc1cccc(C(F)(F)F)c1)c1cccc2c1C(=O)c1ccc(N3CCC(Cc4ccccc4)CC3)cc1S2(=O)=O,+,-27.3,139.1,-6.3,-7.7,-19.4
CC(C)c1cc(C(=O)OCC(=O)NC2CC2)c(O)c(C(C)C)c1,i,1.6,94.9,-5.5,-5.0,-0.9
CC(=O)c1ccc(C(=O)N2CCCC(CCC(=O)N(C)CCc3ccccn3)C2)s1 (centres undefined),+,1.5,99.7,3.0,-2.3,0.5

# High-throughput results as filed in PubChem.
